# Laboratory results: ChEMBL document CHEMBL1142136, “Contribution of target gene mutations and efflux to decreased susceptibility of Salmonella enterica serovar typhimurium to fluoroquinolones and other antimicrobials” (2007)
# Legend:
# Format in all cases: functional, Salmonella enterica subsp. enterica serovar Typhimurium
# Salmonella typhimurium [1] = experiment: Antimicrobial activity against Salmonella enterica serovar Typhimurium CS9 acrAB::Kan with GyrA S83F, D87N, ParC S80I mutation
# Method in brief: (§1)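 MICs measured by broth microdilution on the Sensititre automated system and interpreted by CLSI broth microdilution standards. Ciprofloxacin was also tested by agar dilution, widening the range to 0.0075–128 μg/ml. Quality control strains were E. coli ATCC 25922 and 35218, E. faecalis ATCC 29212, S. aureus ATCC 29213 and P. aeruginosa ATCC 27853.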
# Salmonella typhimurium [2] = experiment: Antimicrobial activity against Salmonella enterica serovar Typhimurium S21 acrAB::Kan
# Method in brief: (§2)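 MICs by automated broth microdilution panels, interpreted to CLSI broth microdilution standards. Ciprofloxacin additionally tested by agar dilution across 0.0075 to 128 μg/ml. Quality control strains: E. coli ATCC 25922 and 35218, Enterococcus faecalis ATCC 29212, S. aureus ATCC 29213, P. aeruginosa ATCC 27853. Test strains are kanamycin-marked deletion mutants of ground-beef isolate S21.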
# Salmonella typhimurium [3] = experiment: Antimicrobial activity against Salmonella enterica serovar Typhimurium CHS14 gyrA+ with GyrA D87G mutation; method in brief: as §1
# Salmonella typhimurium [4] = experiment: Antimicrobial activity against Salmonella enterica serovar Typhimurium CS1 with GyrA S83F, D87N, ParC S80I mutation; method in brief: as §1
# Salmonella typhimurium [5] = experiment: Antimicrobial activity against Salmonella enterica serovar Typhimurium CHS38 acrAB::Kan with GyrA D87G mutation; method in brief: as §1
# Salmonella typhimurium [6] = experiment: Antimicrobial activity against Salmonella enterica serovar Typhimurium S21; method in brief: as §1
# Salmonella typhimurium [7] = experiment: Antimicrobial activity against Salmonella enterica serovar Typhimurium CHS38 tolC::Kan with GyrA D87G mutation; method in brief: as §1
# Salmonella typhimurium [8] = experiment: Antimicrobial activity against Salmonella enterica serovar Typhimurium S21 tolC::Kan; method in brief: as §2
# Salmonella typhimurium [9] = experiment: Antimicrobial activity against Salmonella enterica serovar Typhimurium CHS18 gyrA+ with GyrA S38F mutation; method in brief: as §1
# Salmonella typhimurium [10] = experiment: Antimicrobial activity against Salmonella enterica serovar Typhimurium CHS18 with GyrA S38F mutation; method in brief: as §1
# Salmonella typhimurium [11] = experiment: Antimicrobial activity against Salmonella enterica serovar Typhimurium CS3 acrAB::Kan with GyrA S83F, D87N, ParC S80I mutation; method in brief: as §1
# Salmonella typhimurium [12] = experiment: Antimicrobial activity against Salmonella enterica serovar Typhimurium CHS38 with GyrA D87G mutation; method in brief: as §1
# Salmonella typhimurium [13] = experiment: Antimicrobial activity against Salmonella enterica serovar Typhimurium CS9 gyrA+ with GyrA S83F, D87N, ParC S80I mutation; method in brief: as §1
# Salmonella typhimurium [14] = experiment: Antimicrobial activity against Salmonella enterica serovar Typhimurium S21-1 gyrA+; method in brief: as §1
# Salmonella typhimurium [15] = experiment: Antimicrobial activity against Salmonella enterica serovar Typhimurium CS1 acrAB::Kan with GyrA S83F, D87N, ParC S80I mutation; method in brief: as §1
# Salmonella typhimurium [16] = experiment: Antimicrobial activity against Salmonella enterica serovar Typhimurium CS3 tolC::Kan with GyrA S83F, D87N, parC S80I mutation; method in brief: as §1
# Salmonella typhimurium [17] = experiment: Antimicrobial activity against Salmonella enterica serovar Typhimurium CHS38 gyrA+ with GyrA D87G mutation; method in brief: as §1
# Salmonella typhimurium [18] = experiment: Antimicrobial activity against Salmonella enterica serovar Typhimurium CHS18 tolC::Kan with GyrA S38F mutation; method in brief: as §1
# Salmonella typhimurium [19] = experiment: Antimicrobial activity against Salmonella enterica serovar Typhimurium S21 gyrA+; method in brief: as §1
# Salmonella typhimurium [20] = experiment: Antimicrobial activity against Salmonella enterica serovar Typhimurium CS9 with GyrA S83F, D87N, ParC S80I mutation; method in brief: as §1
# Salmonella typhimurium [21] = experiment: Antimicrobial activity against Salmonella enterica serovar Typhimurium CHS14 tolC::Kan with GyrA D87G mutant; method in brief: as §1
# Salmonella typhimurium [22] = experiment: Antimicrobial activity against Salmonella enterica serovar Typhimurium CHS14 with GyrA D87G mutation; method in brief: as §1
# Salmonella typhimurium [23] = experiment: Antimicrobial activity against Salmonella enterica serovar Typhimurium CS3 with GyrA S83F, D87N, ParC S80I mutation; method in brief: as §1
# Salmonella typhimurium [24] = experiment: Antimicrobial activity against Salmonella enterica serovar Typhimurium CHS18 acrAB::Kan with GyrA S38F mutation; method in brief: as §1
# Salmonella typhimurium [25] = experiment: Antimicrobial activity against Salmonella enterica serovar Typhimurium CS1 gyrA+ with GyrA S83F, D87N, ParC S80I mutation; method in brief: as §1
# Salmonella typhimurium [26] = experiment: Antimicrobial activity against Salmonella enterica serovar Typhimurium CS3 gyrA+ with GyrA S83F, D87N, ParC S80I mutation; method in brief: as §1
# Salmonella typhimurium [27] = experiment: Antimicrobial activity against Salmonella enterica serovar Typhimurium CHS14 acrAB::Kan with GyrA D87G mutation; method in brief: as §1
# Salmonella typhimurium [28] = experiment: Antimicrobial activity against Salmonella enterica serovar Typhimurium CS1 tolC::Kan with GyrA S83F, D87N, ParC S80I mutation; method in brief: as §1
# Salmonella typhimurium [29] = experiment: Antimicrobial activity against Salmonella enterica serovar Typhimurium CS9 tolC::Kan with GyrA S83F, D87N, ParC S80I mutation; method in brief: as §1
compound,measurement,setting,value
CC1(C)S[C@@H]2[C@H](NC(=O)[C@H](N)c3ccccc3)C(=O)N2[C@H]1C(=O)O [AMPICILLIN],MIC,Salmonella typhimurium [1],> 32 µg/mL
same,MIC,Salmonella typhimurium [2],< 1 µg/mL
same,MIC,Salmonella typhimurium [3],< 1 µg/mL
same,MIC,Salmonella typhimurium [4],> 32 µg/mL
same,MIC,Salmonella typhimurium [5],> 32 µg/mL
same,MIC,Salmonella typhimurium [6],2 µg/mL
same,MIC,Salmonella typhimurium [7],> 32 µg/mL
same,MIC,Salmonella typhimurium [8],< 1 µg/mL
same,MIC,Salmonella typhimurium [9],2 µg/mL
same,MIC,Salmonella typhimurium [10],2 µg/mL
same,MIC,Salmonella typhimurium [11],> 32 µg/mL
same,MIC,Salmonella typhimurium [12],> 32 µg/mL
same,MIC,Salmonella typhimurium [13],> 32 µg/mL
same,MIC,Salmonella typhimurium [14],> 32 µg/mL
same,MIC,Salmonella typhimurium [15],> 32 µg/mL
same,MIC,Salmonella typhimurium [16],> 32 µg/mL
same,MIC,Salmonella typhimurium [17],> 32 µg/mL
same,MIC,Salmonella typhimurium [18],1 µg/mL
same,MIC,Salmonella typhimurium [19],2 µg/mL
same,MIC,Salmonella typhimurium [20],> 32 µg/mL
same,MIC,Salmonella typhimurium [21],< 1 µg/mL
same,MIC,Salmonella typhimurium [22],< 1 µg/mL
same,MIC,Salmonella typhimurium [23],> 32 µg/mL
same,MIC,Salmonella typhimurium [24],1 µg/mL
same,MIC,Salmonella typhimurium [25],> 32 µg/mL
same,MIC,Salmonella typhimurium [26],> 32 µg/mL
same,MIC,Salmonella typhimurium [27],< 1 µg/mL
same,MIC,Salmonella typhimurium [28],> 32 µg/mL
same,MIC,Salmonella typhimurium [29],> 32 µg/mL
